Shown are actives, neighbours in structure and some others; about 1.6% of the full set was active somewhere.
DNA FID counter: displaces DNA intercalator in HCV helicase counter-screen. DNA fluorescent intercalator displacement, fluorescence. inhibition, % at 7.9 µM. 0.17% of 290,000 active; in the data active means inhibition above about 37%;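 further: 0% = vehicle and 100% = reference compound; higher means more ethidium bromide displaced from hairpin DNA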
UBC13 inh: human UBC13 polyubiquitination inhibition; P61088; UBC13 polyubiquitin chain formation, TR-FRET; inhibition, % at 20 µM; 0.47% of 330,000 active; in the data active means inhibition above about 45%, passing the limit was not always enough
Apaf1 inhib: inhibitors of human Apaf-1 apoptosome; O14727; reconstituted apoptosome caspase-3 activity, DEVD-Rh110 fluorescence; inhibition, % at 20 µM; 0.71% of 330,000 active; AID 489030; active means inhibition of at least 40% at 20 µM;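 further: plate controls were DMSO wells for no effect and DEVD-CHO caspase inhibitor wells for full effect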
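Material: cell-free apoptosome with Apaf-1, procaspase-3 and caspase-9; Buffer or medium: Hepes pH 7.5 with detergent and BSA; Reagent: cytochrome c trigger plus (Z-DEVD)2-Rh110 caspase-3 substrate; Times: compound with Apaf-1, dATP, procaspase-3 30 min, then 50 min reaction, room temperature; Technique: Rh110 fluorescence intensity.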
RAD54 inh: inhibitors of human RAD54 branch migration; Q92698; inhibition, % at 10.4 µM; 0.14% of 360,000 active; AID 602329; RAD54 Holliday junction branch migration, FAM/BHQ fluorescence;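 active means mean normalized replicate activity at least 40 and at least half of replicates scoring 40 or more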;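 further: 0% = median of neutral control wells and 100% = median of positive control wells; inhibitors cause a drop in the FAM fluorescence signal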
Neddylation inh: blocks human cullin neddylation | calls only at 25 µM | P61081+Q13564 | TR-FRET cullin neddylation, biochemical | 0.58% of 360,000 active; in the data active means inhibition above about 36%
Target sequence (P61081 whole entry, looked up): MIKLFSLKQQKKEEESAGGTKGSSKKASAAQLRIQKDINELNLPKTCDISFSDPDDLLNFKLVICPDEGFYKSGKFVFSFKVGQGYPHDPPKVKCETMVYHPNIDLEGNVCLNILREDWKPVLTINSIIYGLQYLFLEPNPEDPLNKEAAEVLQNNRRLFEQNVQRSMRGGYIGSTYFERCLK
Target sequence (Q13564 whole entry, looked up): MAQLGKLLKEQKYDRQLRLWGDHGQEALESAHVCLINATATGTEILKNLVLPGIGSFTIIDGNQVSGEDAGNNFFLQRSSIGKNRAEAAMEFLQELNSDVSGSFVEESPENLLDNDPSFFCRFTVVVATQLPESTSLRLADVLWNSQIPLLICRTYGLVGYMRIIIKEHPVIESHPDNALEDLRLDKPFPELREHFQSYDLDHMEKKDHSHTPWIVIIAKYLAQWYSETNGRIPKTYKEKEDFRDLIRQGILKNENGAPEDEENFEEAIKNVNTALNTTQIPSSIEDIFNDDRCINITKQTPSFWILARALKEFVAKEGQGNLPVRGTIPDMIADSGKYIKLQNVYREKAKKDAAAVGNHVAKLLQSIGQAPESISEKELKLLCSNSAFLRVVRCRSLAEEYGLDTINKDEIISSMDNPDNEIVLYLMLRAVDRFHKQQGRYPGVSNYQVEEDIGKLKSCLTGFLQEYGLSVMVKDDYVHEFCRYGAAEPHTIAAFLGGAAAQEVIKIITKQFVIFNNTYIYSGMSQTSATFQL
RAD52 anneal inh: inhibitors of human RAD52 DNA annealing; P43351; recombinant RAD52 DNA annealing, FRET fluorescence; inhibition, % at 18.7 µM; 0.46% of 360,000 active; AID 651710;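 active means every replicate showing at least 50% inhibition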
An asterisk follows results filed as active; i = inactive; ? = inconclusive; nt = not tested or not shown; + = active, no number.

SMILES	DNA FID counter	UBC13 inh	Apaf1 inhib	RAD54 inh	Neddylation inh	RAD52 anneal inh
S=C(Nc1ccc2nsnc2c1)N1CCCCC1	1	nt	nt	nt	i	-5
Cc1cccc(C)c1NC(=O)CN1CCCC1	nt	6	-1	nt	i	-9
OCCN1CCN(c2nc(-c3ccccc3)nc3c2oc2ccccc23)CC1	43*	4	5	35	i	nt
CCNC(=O)c1ccc2c(c1)C1C3CCC(C3)C1C(c1ccccc1)N2 (stereo not given)	96*	-9	8	nt	i	1
O=c1[nH]c(=S)[nH]c2c1C(c1ccc(Br)cc1)c1c([nH]c(=S)[nH]c1=O)O2	-1	nt	nt	56*	i	-1
Cc1ccc(S(=O)(=O)Nc2cccc3c2O[C@@H](CN(C)CC2CCCCC2)[C@@H](C)CN([C@@H](C)CO)C3=O)cc1	nt	nt	nt	-1	nt	17
COc1ccc(OC)c(/C=N/NC(=O)c2cc3c(OC)cccc3[nH]2)c1	-24	5	12	nt	nt	2
COc1ccc(C[C@H]2CN3C(=NC[C@@H]3Cc3ccccc3)N2C[C@H](C)NC(=O)CCC2CCCCC2)cc1	nt	17	52*	nt	nt	nt
Cc1ccc(C(=O)O)cc1-c1ccc(/C=C2/NC(=O)N(c3ccccc3)C2=O)o1	-16	-8	20	-8	+	nt
O=C(C1CCC1)N1C[C@@H]2N[C@H](C1)C2c1ccc(-c2ccccc2F)cc1 (stereo not given in full)	nt	nt	nt	nt	nt	5
COc1cccc(-n2sc3c(c2=S)-c2cc(OC)ccc2NC3(C)C)c1	-1	6	-9	10	i	nt
CCOC(=O)N=Nc1c2ccccc2c2nc3no[nH]c3nc12	3	-177	88*	3	i	-11
COc1ccc(-c2cn(CCNC(=O)[C@H](Cc3ccccc3)NS(=O)(=O)c3ccc(C)cc3)nn2)cc1OC	nt	nt	nt	4	nt	2
COc1ccc(NC(=O)N2CCCCN3[C@H](CO)[C@@H](c4ccc(C5=CCCC5)cc4)[C@H]3C2)cc1	nt	nt	nt	-1	nt	65*
CN(C)c1ccc(C=c2c3ccccc3n3c2c2ccccc2[n+]3C)cc1	nt	nt	nt	nt	+	45
CO[C@H]1O[C@H](CO)[C@@H](OC(=O)Nc2cccc(F)c2)[C@H](OC(=O)Nc2ccccc2)[C@@H]1OC(=O)Nc1ccccc1	nt	nt	nt	nt	nt	-5
COc1ccc2[nH]c(=O)c(-c3nnn(-c4ccc(Cl)nc4)n3)cc2c1	nt	-20	2	-21	+	nt
OCC1OC(Oc2cccc3ccccc23)C(O)C(O)C1O (stereo not given)	-3	-3	-3	-6	i	-1
COc1cc(/C=C/c2cc(C(=O)O)c3ccccc3n2)ccc1OC(F)F	-24	21	-7	nt	+	-17
CNC[C@H]1Oc2cc(C#Cc3ccc(OC)cc3)ccc2S(=O)(=O)N([C@H](C)CO)C[C@@H]1C	nt	nt	nt	-4	nt	56*
CSc1ccccc1NC(=S)N/N=C/c1cccn1Cc1cccc(C)c1	-9	20	-1	nt	i	7
CCN1/C(=C/C=C/C=C/c2sc3ccccc3[n+]2CC)Sc2ccccc21	-28	?	80*	nt	nt	nt
Cc1ccc2nc(-c3cccnc3)c(Nc3ccccc3C)n2c1	-34	5	1	-6	i	-13
CCOc1ccc(-c2nc(C#N)c(N3CCN(C)CC3)o2)cc1	1	3	-12	7	nt	-12
OC[C@H]1[C@H](c2ccc(/C=C/c3ccccc3)cc2)[C@H]2CN(Cc3cccnc3)CCCCN21	nt	nt	nt	-1	nt	53*
SMILES	DNA FID counter	UBC13 inh	Apaf1 inhib	RAD54 inh	Neddylation inh	RAD52 anneal inh
O=C(OCC(=O)N1CCN(C(=O)c2ccco2)CC1)c1cc(-c2ccco2)nc2ccccc12	-17	22	11	6	+	-27
Cn1c(C(=O)NCCN2CCOCC2)cc2c(=O)n(C)c3ccccc3c21	1	14	1	34	i	3
Cc1ccc(C(=O)NNC(=O)CCCN2C(=O)/C(=C/c3ccccc3Cl)SC2=S)cc1	-4	25	17	1	i	nt
Cc1ccccc1CN(C)C[C@H]1OCc2cn(nn2)CCCC(=O)N([C@H](C)CO)C[C@H]1C	nt	nt	nt	4	nt	7
C[C@@H]1CN([C@H](C)CO)C(=O)c2cc(NC(=O)c3ccncc3)ccc2O[C@@H](C)CCCCO[C@H]1CN(C)Cc1ccc(C(=O)O)cc1	nt	nt	nt	-6	nt	99*
O=C1O[C@@H](c2ccccc2)[C@@H](c2ccccc2)N2[C@@H](c3ccc(O)cc3)[C@]3(C(=O)Nc4ccccc43)[C@@H](C(=O)N3CCCCCCC3)[C@H]12	nt	nt	nt	-3	nt	58*
CC(=O)c1ccc(NC(=S)Nc2cccc3cnccc23)cc1	2	-58	96*	nt	i	-4
O=C(NCC[C@H]1CC[C@H](NC(=O)c2cccnc2)[C@H](CO)O1)Nc1ccc(F)cc1	nt	nt	nt	-9	nt	50*
N/C(=N\N=Cc1ccc2c(c1)OCO2)NN=Cc1ccc2c(c1)OCO2	nt	nt	nt	3	+	-6
Cc1ccc(CN2C(=O)c3ccccc3Sc3ccc(C(=O)NCCCN4CCOCC4)cc32)cc1	37*	8	17	-6	i	-8
COc1cc(NC(=O)OCc2ccccc2)c2ncccc2c1	nt	nt	nt	0	i	-3
CN(C)CC#Cc1ccc([C@H]2[C@@H](CO)N3CCCCN(CC4CC4)C[C@@H]23)cc1	nt	nt	nt	-9	nt	61*
COc1ccc2c3c(n(C)c2c1)[C@@H](CO)NCC31CCN(Cc2ccc(-c3ccccn3)cc2)CC1	nt	nt	nt	nt	nt	83*
OC[C@@H]1[C@@H](c2ccccc2)C2(CN(CC3CC3)C2)N1Cc1cncnc1	nt	nt	nt	nt	nt	-3
COc1ccc2c3c(n(C)c2c1)[C@H](CO)NCC31CCN(Cc2ccc(-c3ccccn3)cc2)CC1	nt	nt	nt	nt	nt	82*
CCC(=O)N1[C@H](C#N)[C@@H](c2ccccc2-c2ccccc2)[C@@H]1CO	nt	nt	nt	nt	nt	-8
O=C1/C(=C/c2cccc([N+](=O)[O-])c2)CCc2ccccc21	-5	15	14	5	i	nt
C#CCOCCOCCOCCNc1nc(N2CCN(C(=O)C(CCC(=O)O)n3cc(C(N)CC(C)C)nn3)CC2)nc(N2CCN(C(=O)C(Cc3cc4ccccc4[nH]3)n3cc(C(N)Cc4ccc(O)cc4)nn3)CC2)n1 (stereo not given)	15	10	7	nt	i	nt

Assay outcomes as filed in PubChem BioAssay.
